Data as given in ChEMBL document CHEMBL4840303, “Design, synthesis, biological evaluation and pharmacophore model analysis of novel tetrahydropyrrolo[3,4-c]pyrazol derivatives as potential TRKs inhibitors” (Eur J Med Chem, 2021).

How the values were obtained:
[1] = target: Serine/threonine-protein kinase mTOR (Homo sapiens) (UniProt P42345); experiment: Inhibition of recombinant GST-tagged human mTOR (1360 to 2549 residues) expressed in baculovirus expression system at 1 uM measured by select screen assay relative to control
In short: (§1)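 Single-concentration profiling at 1.0 µM in a 28-kinase SelectScreen panel; percent inhibition reported.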

[2] = target: Maternal embryonic leucine zipper kinase (Homo sapiens) (UniProt Q14680); experiment: Inhibition of recombinant GST-tagged human MELK expressed in baculovirus expression system at 1 uM measured by select screen assay relative to control; in short: as §1
[3] = target: ALK tyrosine kinase receptor (Homo sapiens) (UniProt Q9UM73); experiment: Inhibition of recombinant GST-tagged human ALK expressed in baculovirus expression system at 1 uM measured by select screen assay relative to control; in short: as §1
[4] = Stability in human plasma assessed as compound remaining incubated for 30 mins by LC-MS/MS analysis; format: ADME, cell-free; conditions: read-out: Stability
In short: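 Pooled frozen human plasma thawed at 37 °C, centrifuged to remove clots, pH adjusted to 7.4 if required. Spiked to 2 µM final (from 100 µM dosing solution), in duplicate, incubated at 37 °C in a water bath. Sampled at 0, 10, 30, 60 and 120 min, quenched with acetonitrile stop solution containing internal standards, centrifuged, and supernatant analysed by LC-MS/MS for percent remaining.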

[5] = test system: KM12; experiment: Cell cycle arrest in human KM12 cells assessed as accumulation of cells at less G1 phase at 1000 nM measured after 48 hrs by AnnexinV-FITC/PI staining based flowcytometry method relative to control; format: functional
[6] = Clearance in Sprague dawley rat at 1 mg/kg, iv; format: ADME, organism-based; conditions: in vivo
In short: (§2)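 Blood was collected into heparin tubes at specified time points and centrifuged at once (4 °C, 4000 rpm, 20 min). Plasma levels were quantified by LC-MS/MS. Parameters came from noncompartmental analysis.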

[7] = AUC (last) in Sprague dawley rat at 1 mg/kg, iv; format: ADME, organism-based; parameters: time 0 - last, route intravenous, dose 1 mg/kg; conditions: in vivo; in short: as §2
[8] = test system: KM12; experiment: Induction of apoptosis in human KM12 cells assessed as early apoptotic cells at 125 nM measured after 48 hrs by AnnexinV-FITC/PI staining based flowcytometry assay relative to control; format: functional
In short: (§3)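 They were detached with trypsin, washed twice in PBS, and 10^5 cells were suspended in Annexin V binding buffer. Cells were stained with FITC-Annexin V and PI for 10 min at room temperature in the dark, diluted with PBS and analysed by flow cytometry.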

[9] = target: CYP2C9 (Homo sapiens, UniProt P11712); experiment: Inhibition of CYP2C9 in human liver microsomes at 10 uM preincubated for 10 mins followed by addition of NADPH and measured after 15 mins by LC-MS/MS analysis; format: ADME; conditions: time 25 min
In short: (§4)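 Pooled human liver microsomes (0.253 mg/mL) with test compound at 10 µM and probe substrates: phenacetin (CYP1A2), diclofenac (CYP2C9), S-mephenytoin (CYP2C19), dextromethorphan (CYP2D6), midazolam (CYP3A4). 10 min preincubation at 37 °C, NADPH-regenerating system added, 15 min at 37 °C. Stopped with cold acetonitrile containing tolbutamide/labetalol internal standards, centrifuged, supernatant read by LC-MS/MS; % inhibition.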

[10] = target: RAC-alpha serine/threonine-protein kinase (Homo sapiens) (UniProt P31749); experiment: Inhibition of recombinant His-tagged human full length AKT1 expressed in baculovirus expression system at 1 uM measured by select screen assay relative to control; in short: as §1
[11] = test system: KM12; experiment: Cell cycle arrest in human KM12 cells assessed as accumulation of cells at greater G1 phase at 500 nM measured after 48 hrs by AnnexinV-FITC/PI staining based flowcytometry method relative to control; format: functional
[12] = test system: KM12; experiment: Cell cycle arrest in human KM12 cells assessed as accumulation of cells at S phase at 1000 nM measured after 48 hrs by AnnexinV-FITC/PI staining based flowcytometry method relative to control; format: functional
[13] = test system: KM12; experiment: Induction of apoptosis in human KM12 cells assessed as necrotic cells at 500 nM measured after 48 hrs by AnnexinV-FITC/PI staining based flowcytometry assay relative to control; format: functional
In short: (§5)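 10^5 cells in Annexin V binding buffer stained with FITC-Annexin V and PI for 10 min at room temperature in the dark, diluted with PBS and analysed by flow cytometry (FITC 494/518 nm, PI 535/617 nm).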

[14] = test system: KM12; experiment: Cell cycle arrest in human KM12 cells assessed as accumulation of cells at less G1 phase at 125 nM measured after 48 hrs by AnnexinV-FITC/PI staining based flowcytometry method relative to control; format: functional
[15] = test system: KM12; experiment: Induction of apoptosis in human KM12 cells assessed as viable cells at 500 nM measured after 48 hrs by AnnexinV-FITC/PI staining based flowcytometry assay relative to control; format: functional; conditions: read-out: Activity; in short: as §5
[16] = test system: KM12; experiment: Cell cycle arrest in human KM12 cells assessed as accumulation of cells at G1 phase at 500 nM measured after 48 hrs by AnnexinV-FITC/PI staining based flowcytometry method relative to control; format: functional
[17] = target: Focal adhesion kinase 1 (Homo sapiens) (UniProt Q05397); experiment: Inhibition of recombinant GST-tagged full length human FAK expressed in baculovirus expression system at 1 uM measured by select screen assay; in short: as §1
[18] = Stability in human liver microsomes assessed as compound remaining at 100 uM measured after 60 mins by LC-MS/MS analysis; format: ADME, Microsome; conditions: 1 h
In short: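 Human liver microsomes diluted to 0.59 mg/mL working solution in 100 mM potassium phosphate, prewarmed 10 min at 37 °C; compound added from a 100 µM working solution. NADPH (in 10 mM MgCl2) added to one plate, buffer instead in no-cofactor control. Incubated at 37 °C, quenched at 5, 15, 30, 45, 60 min, centrifuged, analysed by LC-MS/MS.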

[19] = test system: KM12; experiment: Cell cycle arrest in human KM12 cells assessed as accumulation of cells at S phase at 500 nM measured after 48 hrs by AnnexinV-FITC/PI staining based flowcytometry method relative to control; format: functional
[20] = test system: KM12; experiment: Induction of apoptosis in human KM12 cells assessed as late apoptotic cells at 1000 nM measured after 48 hrs by AnnexinV-FITC/PI staining based flowcytometry assay relative to control; format: functional; in short: as §3
[21] = target: Serine/threonine-protein kinase pim-1 (Homo sapiens) (UniProt P11309); experiment: Inhibition of recombinant His-tagged full length human PIM1 expressed in baculovirus expression system at 1 uM measured by select screen assay relative to control; in short: as §1
[22] = test system: THLE-2; experiment: cells; conditions: Homo sapiens, THLE-2, 72 h
[23] = target: Serine/threonine-protein kinase TBK1 (Homo sapiens) (UniProt Q9UHD2); experiment: Inhibition of recombinant GST-tagged full length human TBK1 expressed in baculovirus expression system at 1 uM measured by select screen assay relative to control; in short: as §1
[24] = test system: KM12; experiment: Induction of apoptosis in human KM12 cells assessed as viable cells at 250 nM measured after 48 hrs by AnnexinV-FITC/PI staining based flowcytometry assay relative to control; format: functional; conditions: read-out: Activity; in short: as §5
[25] = target: CYP2D6 (Homo sapiens, UniProt P10635); experiment: Inhibition of CYP2D6 in human liver microsomes at 10 uM preincubated for 10 mins followed by addition of NADPH and measured after 15 mins by LC-MS/MS analysis; format: ADME; conditions: time 25 min; in short: as §4
Sequence of CYP2D6 (P10635 whole entry): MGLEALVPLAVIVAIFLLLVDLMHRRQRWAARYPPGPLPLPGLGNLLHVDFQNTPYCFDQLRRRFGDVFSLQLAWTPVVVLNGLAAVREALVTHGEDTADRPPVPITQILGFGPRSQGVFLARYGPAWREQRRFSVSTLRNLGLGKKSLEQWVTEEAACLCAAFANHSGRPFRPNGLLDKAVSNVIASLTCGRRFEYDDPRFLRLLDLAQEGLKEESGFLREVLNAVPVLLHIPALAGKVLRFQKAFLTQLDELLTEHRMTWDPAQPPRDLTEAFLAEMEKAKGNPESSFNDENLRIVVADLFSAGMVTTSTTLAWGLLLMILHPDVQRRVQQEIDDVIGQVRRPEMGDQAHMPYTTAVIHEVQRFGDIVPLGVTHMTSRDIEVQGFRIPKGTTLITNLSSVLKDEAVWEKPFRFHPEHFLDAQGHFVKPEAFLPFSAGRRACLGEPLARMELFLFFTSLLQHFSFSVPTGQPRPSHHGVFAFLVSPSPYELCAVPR

Sequence of CYP2C9 (P11712 whole entry): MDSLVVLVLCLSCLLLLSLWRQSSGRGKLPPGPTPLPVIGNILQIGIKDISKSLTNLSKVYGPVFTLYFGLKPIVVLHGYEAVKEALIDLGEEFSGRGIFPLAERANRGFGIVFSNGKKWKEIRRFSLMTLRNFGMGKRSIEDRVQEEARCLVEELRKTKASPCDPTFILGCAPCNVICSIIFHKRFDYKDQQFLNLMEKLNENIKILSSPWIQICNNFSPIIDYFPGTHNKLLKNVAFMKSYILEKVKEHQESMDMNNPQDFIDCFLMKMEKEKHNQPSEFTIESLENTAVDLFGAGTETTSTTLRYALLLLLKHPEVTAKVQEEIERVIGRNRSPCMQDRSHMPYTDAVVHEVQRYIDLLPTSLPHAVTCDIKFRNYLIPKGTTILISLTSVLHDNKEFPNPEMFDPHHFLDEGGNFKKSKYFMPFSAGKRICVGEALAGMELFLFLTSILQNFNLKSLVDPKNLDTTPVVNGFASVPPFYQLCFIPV
Sequence of Focal adhesion kinase 1 (Homo sapiens) (Q05397 2-1052 limits assumed): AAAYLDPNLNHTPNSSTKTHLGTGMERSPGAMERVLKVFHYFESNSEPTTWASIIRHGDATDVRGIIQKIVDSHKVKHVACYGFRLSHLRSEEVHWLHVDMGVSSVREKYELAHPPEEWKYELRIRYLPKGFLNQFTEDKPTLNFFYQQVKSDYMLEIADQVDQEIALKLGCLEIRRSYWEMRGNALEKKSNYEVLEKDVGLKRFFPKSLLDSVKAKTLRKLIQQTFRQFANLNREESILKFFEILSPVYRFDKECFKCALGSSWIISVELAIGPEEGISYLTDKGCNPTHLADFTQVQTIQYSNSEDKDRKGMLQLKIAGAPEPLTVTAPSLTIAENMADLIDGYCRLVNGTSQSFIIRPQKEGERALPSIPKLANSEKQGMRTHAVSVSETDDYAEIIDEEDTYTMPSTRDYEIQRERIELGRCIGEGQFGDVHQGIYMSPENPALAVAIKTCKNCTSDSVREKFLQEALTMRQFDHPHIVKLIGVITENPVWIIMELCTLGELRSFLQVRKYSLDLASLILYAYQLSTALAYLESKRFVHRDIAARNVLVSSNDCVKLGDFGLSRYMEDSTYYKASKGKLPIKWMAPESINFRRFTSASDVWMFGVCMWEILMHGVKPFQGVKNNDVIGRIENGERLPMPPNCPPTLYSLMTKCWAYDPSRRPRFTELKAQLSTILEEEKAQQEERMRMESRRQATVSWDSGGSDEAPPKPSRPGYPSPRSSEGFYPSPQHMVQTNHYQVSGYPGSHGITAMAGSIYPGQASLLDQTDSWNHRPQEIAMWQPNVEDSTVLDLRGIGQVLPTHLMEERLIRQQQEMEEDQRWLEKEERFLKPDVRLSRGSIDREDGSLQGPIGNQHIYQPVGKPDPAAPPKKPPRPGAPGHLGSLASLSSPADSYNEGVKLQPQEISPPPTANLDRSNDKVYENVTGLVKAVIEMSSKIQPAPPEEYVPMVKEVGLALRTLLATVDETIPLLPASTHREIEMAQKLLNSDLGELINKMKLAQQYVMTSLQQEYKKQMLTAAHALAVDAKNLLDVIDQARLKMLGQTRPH
Sequence of Maternal embryonic leucine zipper kinase (Homo sapiens) (Q14680 whole entry, looked up): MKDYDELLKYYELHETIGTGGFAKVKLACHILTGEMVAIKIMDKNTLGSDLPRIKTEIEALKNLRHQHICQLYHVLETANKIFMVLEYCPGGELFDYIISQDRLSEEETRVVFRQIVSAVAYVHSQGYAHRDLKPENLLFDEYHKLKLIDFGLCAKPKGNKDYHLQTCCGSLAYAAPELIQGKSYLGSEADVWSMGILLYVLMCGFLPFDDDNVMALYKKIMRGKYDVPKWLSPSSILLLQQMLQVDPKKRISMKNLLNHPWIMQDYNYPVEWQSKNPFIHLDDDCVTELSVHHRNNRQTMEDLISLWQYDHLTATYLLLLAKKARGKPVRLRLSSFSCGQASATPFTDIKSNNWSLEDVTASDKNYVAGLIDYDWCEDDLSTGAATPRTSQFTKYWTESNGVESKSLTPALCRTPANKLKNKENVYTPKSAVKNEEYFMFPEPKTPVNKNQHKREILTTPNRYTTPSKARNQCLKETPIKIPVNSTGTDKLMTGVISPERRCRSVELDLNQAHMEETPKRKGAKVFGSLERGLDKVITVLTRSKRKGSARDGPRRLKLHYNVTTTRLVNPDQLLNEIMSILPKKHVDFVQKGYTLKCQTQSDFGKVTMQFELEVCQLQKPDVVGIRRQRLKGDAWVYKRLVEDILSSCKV
Sequence of Serine/threonine-protein kinase pim-1 (Homo sapiens) (P11309 whole entry, looked up): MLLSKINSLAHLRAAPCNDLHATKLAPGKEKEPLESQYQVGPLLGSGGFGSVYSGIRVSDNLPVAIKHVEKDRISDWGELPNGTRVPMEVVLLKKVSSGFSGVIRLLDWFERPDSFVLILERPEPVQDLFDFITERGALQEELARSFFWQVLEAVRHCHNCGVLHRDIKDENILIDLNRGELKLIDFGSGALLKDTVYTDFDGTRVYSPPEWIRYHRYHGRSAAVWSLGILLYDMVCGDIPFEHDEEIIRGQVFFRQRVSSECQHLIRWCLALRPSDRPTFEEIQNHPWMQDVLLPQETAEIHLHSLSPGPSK
Sequence of Serine/threonine-protein kinase TBK1 (Homo sapiens) (Q9UHD2 whole entry): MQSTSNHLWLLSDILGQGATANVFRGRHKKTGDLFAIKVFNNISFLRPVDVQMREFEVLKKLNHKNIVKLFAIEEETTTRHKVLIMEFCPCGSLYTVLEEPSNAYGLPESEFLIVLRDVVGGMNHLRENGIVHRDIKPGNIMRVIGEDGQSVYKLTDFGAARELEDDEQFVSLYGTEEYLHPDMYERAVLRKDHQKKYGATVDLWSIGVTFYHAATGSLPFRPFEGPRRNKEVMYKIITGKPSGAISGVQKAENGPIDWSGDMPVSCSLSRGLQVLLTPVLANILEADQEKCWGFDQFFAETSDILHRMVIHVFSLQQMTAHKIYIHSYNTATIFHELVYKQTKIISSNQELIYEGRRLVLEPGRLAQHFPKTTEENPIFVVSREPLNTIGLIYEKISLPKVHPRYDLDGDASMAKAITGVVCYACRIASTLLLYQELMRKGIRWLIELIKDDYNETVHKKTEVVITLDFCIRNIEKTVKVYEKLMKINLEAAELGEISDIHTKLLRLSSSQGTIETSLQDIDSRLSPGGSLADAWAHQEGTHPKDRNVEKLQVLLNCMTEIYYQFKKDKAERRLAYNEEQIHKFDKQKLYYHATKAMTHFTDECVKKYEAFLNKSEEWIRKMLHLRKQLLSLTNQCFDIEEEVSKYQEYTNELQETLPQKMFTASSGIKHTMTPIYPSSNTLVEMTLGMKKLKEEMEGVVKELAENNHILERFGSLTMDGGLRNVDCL
Sequence of RAC-alpha serine/threonine-protein kinase (Homo sapiens) (P31749 whole entry): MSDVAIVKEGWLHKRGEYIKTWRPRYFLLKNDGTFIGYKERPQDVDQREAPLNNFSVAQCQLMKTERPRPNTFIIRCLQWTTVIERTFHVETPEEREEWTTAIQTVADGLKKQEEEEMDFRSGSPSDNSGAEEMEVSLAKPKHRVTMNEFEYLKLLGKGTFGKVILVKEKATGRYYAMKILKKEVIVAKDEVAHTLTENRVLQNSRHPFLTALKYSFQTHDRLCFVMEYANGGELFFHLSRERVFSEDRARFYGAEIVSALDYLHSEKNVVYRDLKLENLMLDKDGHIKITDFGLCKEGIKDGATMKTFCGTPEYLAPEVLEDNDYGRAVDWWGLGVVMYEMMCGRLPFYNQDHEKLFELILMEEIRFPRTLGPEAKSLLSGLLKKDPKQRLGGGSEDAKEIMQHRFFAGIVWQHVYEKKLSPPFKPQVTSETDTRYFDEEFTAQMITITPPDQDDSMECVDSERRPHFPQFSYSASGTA

## CN1CCN(c2ccc(C(=O)Nc3n[nH]c4c3CN(Cc3cc(F)cc(F)c3)C4(C)C)cc2)CC1
[1]
  inhibition: 1%
[2]
  inhibition: 22%
[3]
  inhibition: 82%
[4]
  remaining at 0.5 h: 95.7%
[5]
  Activity: 7.77%
[6]
  clearance: 8.08 mL/min/kg
[7]
  AUC(0-t): 2030 ng·h/mL
[8]
  Activity: 18.15%
[9]
  inhibition at 0.25 h, 10 µM: 16%
[10]
  inhibition: 2%
[11]
  Activity: 1.57%
[12]
  Activity: 7.22%
[13]
  Activity: 0.06%
[14]
  Activity: 7.36%
[15]
  viability at 0.5 µM: 25%
[16]
  Activity: 73.9%
[17]
  inhibition: 51%
[18]
  Stability: 90.9%
[19]
  Activity: 6.56%
[20]
  Activity: 39.95%
[21]
  inhibition: 0%
[22]
  IC50: > 100 µM
[23]
  inhibition: 7%
[24]
  viability at 0.25 µM: 30.2%
[25]
  inhibition at 0.25 h, 10 µM: 0%
